Results: ChEMBL document CHEMBL1134812, “Benzamide bioisosteres incorporating dihydroheteroazole substructures: EPC synthesis and SAR leading to a selective dopamine D4 receptor partial agonist (FAUC 179)” (Bioorg Med Chem Lett, 2001)

What was measured:
[1] = target: D(3) dopamine receptor (Homo sapiens, UniProt P35462); test: Displacement of [3H]spiperone from human Dopamine receptor D3 expressed in CHO cells; format: cell-based
Procedure, shortened: (§1)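 [3H]Spiperone displacement from cloned human dopamine receptors stably expressed in CHO cells: D2long, D2short, D3 and D4.4 (the D4 line used the D4.4 variant). Ki values were determined.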

[2] = target: T1, D(2) dopamine receptor (Homo sapiens, UniProt P14416); test: In vitro for its ability to displace [3H]- spiperone from cloned human dopamine D2 short receptor expressed in CHO cells; format: cell-based; procedure, shortened: as §1
[3] = target: D(1A) dopamine receptor (Bos taurus, UniProt Q95136); test: In vitro for its ability to displace [3H]- SCH 23390 from Dopamine receptor D1 in bovine striatal membrane […]; format: cell-based, Striatum
Procedure, shortened: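 D1 affinity was measured with bovine striatal membrane preparations and the D1-selective antagonist [3H]SCH 23390 as radioligand. Ki values were determined.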

[4] = target: T2, D(4) dopamine receptor (Homo sapiens, UniProt P21917); test: In vitro for its ability to displace [3H]- spiperone from cloned human Dopamine receptor D4 expressed in CHO cells; format: cell-based; procedure, shortened: as §1
T2 sequence (P21917 whole entry): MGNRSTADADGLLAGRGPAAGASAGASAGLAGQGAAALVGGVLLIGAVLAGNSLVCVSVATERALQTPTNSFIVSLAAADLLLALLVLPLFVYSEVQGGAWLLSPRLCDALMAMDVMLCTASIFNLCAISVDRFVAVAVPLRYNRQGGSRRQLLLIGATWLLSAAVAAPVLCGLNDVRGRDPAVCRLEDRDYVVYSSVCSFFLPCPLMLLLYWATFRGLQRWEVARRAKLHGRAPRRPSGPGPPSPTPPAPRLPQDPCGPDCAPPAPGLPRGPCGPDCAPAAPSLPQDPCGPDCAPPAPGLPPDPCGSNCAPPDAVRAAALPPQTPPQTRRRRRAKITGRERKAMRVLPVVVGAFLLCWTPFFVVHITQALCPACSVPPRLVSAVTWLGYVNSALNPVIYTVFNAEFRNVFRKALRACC

[5] = target: T1, D(2) dopamine receptor; test: In vitro for its ability to displace [3H]- spiperone from cloned human dopamine D2 long receptor expressed in CHO cells; format: cell-based; procedure, shortened: as §1
[6] = In vitro for its ability to displace [3H]- ketanserin from 5-hydroxytryptamine 2 receptor in porcine brain homogenate; format: tissue-based
Procedure, shortened: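 5-HT2 binding was measured in porcine brain homogenates by displacement of [3H]ketanserine. Ki values were determined.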

[7] = target: T1, D(2) dopamine receptor; test: In vitro for its ability to displace [3H]- spiperone from cloned human Dopamine receptor D2L expressed in CHO cells; format: cell-based; procedure, shortened: as §1

T1 sequence (P14416 whole entry): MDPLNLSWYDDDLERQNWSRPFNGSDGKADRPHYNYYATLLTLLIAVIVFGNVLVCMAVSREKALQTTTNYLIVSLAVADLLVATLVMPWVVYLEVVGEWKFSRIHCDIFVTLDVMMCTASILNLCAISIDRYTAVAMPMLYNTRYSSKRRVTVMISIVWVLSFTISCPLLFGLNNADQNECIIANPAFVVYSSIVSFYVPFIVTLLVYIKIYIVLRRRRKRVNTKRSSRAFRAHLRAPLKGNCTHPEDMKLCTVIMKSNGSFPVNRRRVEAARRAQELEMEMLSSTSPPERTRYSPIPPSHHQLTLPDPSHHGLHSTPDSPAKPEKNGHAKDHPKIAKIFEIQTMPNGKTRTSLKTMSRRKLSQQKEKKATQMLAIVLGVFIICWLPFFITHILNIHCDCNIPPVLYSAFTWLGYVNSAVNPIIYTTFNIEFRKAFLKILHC
Chain of D(1A) dopamine receptor (Q95136 whole entry): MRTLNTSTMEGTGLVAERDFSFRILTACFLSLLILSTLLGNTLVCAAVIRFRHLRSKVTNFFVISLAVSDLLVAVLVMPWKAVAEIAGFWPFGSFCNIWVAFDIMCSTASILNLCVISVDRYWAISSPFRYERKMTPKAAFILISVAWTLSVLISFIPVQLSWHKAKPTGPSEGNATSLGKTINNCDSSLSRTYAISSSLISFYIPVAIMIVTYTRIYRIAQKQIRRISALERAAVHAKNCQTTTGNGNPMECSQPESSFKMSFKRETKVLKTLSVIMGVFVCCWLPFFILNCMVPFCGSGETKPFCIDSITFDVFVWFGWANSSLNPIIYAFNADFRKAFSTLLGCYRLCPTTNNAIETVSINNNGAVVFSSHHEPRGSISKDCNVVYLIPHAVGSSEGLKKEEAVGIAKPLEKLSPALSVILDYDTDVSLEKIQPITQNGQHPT
Chain of D(3) dopamine receptor (P35462 whole entry): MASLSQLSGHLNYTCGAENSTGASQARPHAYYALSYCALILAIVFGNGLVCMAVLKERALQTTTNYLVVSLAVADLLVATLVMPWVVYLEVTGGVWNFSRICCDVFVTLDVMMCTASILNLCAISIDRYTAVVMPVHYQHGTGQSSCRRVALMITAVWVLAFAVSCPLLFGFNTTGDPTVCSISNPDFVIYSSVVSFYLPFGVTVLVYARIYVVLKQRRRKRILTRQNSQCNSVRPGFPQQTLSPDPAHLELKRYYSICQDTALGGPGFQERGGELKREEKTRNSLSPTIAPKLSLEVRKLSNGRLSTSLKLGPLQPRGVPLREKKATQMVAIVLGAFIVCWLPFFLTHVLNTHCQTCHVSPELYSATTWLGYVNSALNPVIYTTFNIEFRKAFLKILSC

| Structure (SMILES) | Ki [1] [nM] | Ki [2] [nM] | Ki [3] [nM] | Ki [4] [nM] | Ki [5] [nM] | Ki [6] [nM] | Ki [7] [nM] | Ki ([1]; cho) [nM] |
| --- | --- | --- | --- | --- | --- | --- | --- | --- |
| COc1ccc(Br)cc1C1=N[C@@H](CN2CCN(c3ccccc3)CC2)CO1 (stereo in doubt) | 1000 | 110 | 2000 | 390 | 400 | – | – | – |
| COc1ccc(Br)cc1C1=N[C@@H](CN2CCN(c3ccccc3)CC2)[C@@H](C)O1 (stereo in doubt) | 10000 | 18000 | 480 | 3300 | 21000 | – | – | – |
| c1ccc(C2=NC[C@H](CN3CCN(c4ccccc4)CC3)N2)cc1 (stereo in doubt) | 9000 | 10000 | – | – | 14000 | – | – | – |
| c1ccc(C2=N[C@@H](CN3CCN(c4ccccc4)CC3)CS2)cc1 (stereo in doubt) | 1200 | 720 | 4500 | 1200 | 1100 | – | – | – |
| C[C@@H]1OC(c2ccccc2)=N[C@H]1CN1CCN(c2ccccc2)CC1 (stereo in doubt) | 710 | 320 | 2000 | 440 | 820 | – | – | – |
| C[C@@H]1OC(c2ccccc2)=N[C@H]1CN1CCN(c2ccccc2)CC1 (stereo in doubt; 4b) | 2700 | 1900 | 20000 | 700 | 3200 | – | – | – |
| COc1ccc(Br)cc1C1=N[C@@H](CN2CCN(c3ccccc3)CC2)CO1 (stereo in doubt; 4c) | 5200 | 900 | 9000 | 1600 | 2200 | – | – | – |
| c1ccc(C2=N[C@@H](CN3CCN(c4ccccc4)CC3)CS2)cc1 (stereo in doubt; 4f) | – | 1100 | 16000 | 1800 | 1500 | – | – | 1200 |

Continued by falling Ki [1], values first:

| Ki [1] [nM] | Ki [2] [nM] | Ki [3] [nM] | Ki [4] [nM] | Ki [5] [nM] | Ki [6] [nM] | Ki [7] [nM] | Structure (SMILES) | Ki ([1]; cho) [nM] |
| --- | --- | --- | --- | --- | --- | --- | --- | --- |
| 7100 | 11000 | 12000 | – | – | 870 | 10000 | c1ccc(C2=NC[C@H](CN3CCN(c4ccccc4)CC3)N2)cc1 (stereo in doubt; 4e) | – |
| 3300 | 1100 | 9700 | 340 | 1700 | – | – | c1ccc(C2=N[C@@H](CN3CCN(c4ccccc4)CC3)CO2)cc1 (stereo in doubt; 4a) | – |
| 2500 | 2400 | 3500 | 290 | 3700 | – | – | COc1ccc(Br)cc1C1=N[C@@H](CN2CCN(c3ccccc3)CC2)[C@@H](C)O1 (stereo in doubt; 4d) | – |
| 690 | 330 | 4000 | 410 | 690 | – | – | c1ccc(C2=N[C@@H](CN3CCN(c4ccccc4)CC3)CO2)cc1 (stereo in doubt) | – |
